# Reference: ChEMBL document CHEMBL5390224, “Design, synthesis, and biological evaluation of a novel series of 1,2,4-oxadiazole inhibitors of SLACK potassium channels: Identification of in vitro tool VU0935685” (Bioorg Med Chem, 2023)
# pIC50: −log10 of the molar value. Calls of active or inactive are those of the source. The rule behind the calls is not given here.
# Legend:
# Assay type in all cases: cell-based
# HEK293 [1] = test: Inhibition of wild-type human SLACK expressed in HEK293 cells assessed as efficacy at 30 uM by thallium flux assay relative to control
# Procedure, shortened: (§1)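 Stable monoclonal HEK293 lines (WT or A934T SLACK) plated 20,000 cells/well; loaded 1 h at room temperature with Thallo-AM dye, 1.25 mM probenecid, masking dye, 0.3% Pluronic F-127 in buffer with 2.7 mM RbCl, pH 7.3. Compound preincubated 120 s, then Tl2SO4 stimulus (2.5 mM); fluorescence read 120 s. Concentration–response 1.5 nM–30 μM in half-log steps, ≥3 replicate wells.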
# HEK293 [2] = test: Activation of wild-type human SLACK expressed in HEK293 cells assessed as efficacy at 30 uM by thallium flux assay relative to control
# HEK293 [3] = test: (§2) Inhibition of wild-type human SLACK expressed in HEK293 cells by thallium flux assay; procedure, shortened: as §1
# [4] = as §2; procedure, shortened: as §1
# [5] = Inhibition of wild-type human SLACK expressed in CHO cells by whole cell voltage clamp electrophysiology assay; conditions: Cricetulus griseus
# Procedure, shortened: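 Automated whole-cell patch clamp at room temperature. External (mM): NaCl 105, KCl 4, MgCl2 1, CaCl2 5, HEPES 10, NMDG-Cl 40, pH 7.4. Internal: NaCl 70, KF 70, KCl 10, EGTA 5, HEPES 5, pH 7.2. Concentrations 0.125–30 μM in half-log steps, ≥3 cells per series.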
# CHO = test: Inhibition of wild-type human SLACK expressed in CHO cells assessed as efficacy at 30 uM by whole cell voltage clamp electrophysiology assay; conditions: Cricetulus griseus
Compound,Efficacy (HEK293 [1]),inhibition (HEK293 [3]),other results
O=S(=O)(c1ccccc1OCC1CCC1)N1CC(c2nc(-c3ccc(F)cc3)no2)C1,88%,,
CCOc1ccccc1C(=O)N1CC(c2nc(-c3ccsc3)no2)C1,,,Efficacy (HEK293 [2]): 18%
CCOc1ccccc1S(=O)(=O)N1CC(c2nc(-c3ccccc3C)no2)C1,,,Efficacy (HEK293 [2]): < 10%
CCOc1ccccc1S(=O)(=O)c1ccc(-c2nc(-c3ccc(F)cc3)no2)cc1,inactive,inactive,
CCNc1ccccc1S(=O)(=O)N1CC(c2nc(-c3ccsc3)no2)C1,inactive,inactive,
CCOc1ccccc1S(=O)(=O)N1CC(c2nc(-c3cccs3)no2)C1,99%,,pIC50 [4]: 5.16
O=S(=O)(c1cccc2ccoc12)N1CC(c2nc(-c3ccc(F)cc3)no2)C1,,,Efficacy (HEK293 [2]): 37%
O=S(=O)(c1cccn2cnnc12)N1CC(c2nc(-c3ccc(F)cc3)no2)C1,,,Efficacy (HEK293 [2]): 14%
CCOc1ccccc1S(=O)(=O)N1CC(c2nc(-c3ccc(C)cc3)no2)C1,inactive,inactive,
COc1ccc(Cl)cc1NC(=O)CN1CCN(S(=O)(=O)N2CCC(C)CC2)CC1,,,pIC50 [5]: 5.64; Efficacy (CHO): 95%
COc1cccc(S(=O)(=O)N2CC(c3nc(-c4ccsc4)no3)C2)c1,inactive,inactive,
O=S(=O)(c1ccccc1N1CCCCC1)N1CC(c2nc(-c3ccc(F)cc3)no2)C1,28%,,
O=S(=O)(c1ccccc1OCC1CC1)N1CC(c2nc(-c3ccc(F)cc3)no2)C1,95%,,
CCOc1ccccc1S(=O)(=O)N1CC[C@H](c2nc(-c3ccc(F)cc3)no2)C1,63%,,pIC50 [4]: < 5.00
CCOc1ccccc1S(=O)(=O)N1CC(c2cc(-c3ccc(F)cc3)no2)C1,inactive,inactive,
CCOc1ccccc1S(=O)(=O)N1CC(c2nc(-c3ccc(F)cn3)no2)C1,inactive,inactive,
CCOc1ccccc1S(=O)(=O)N1CC(c2cc(-c3ccc(F)cc3)n[nH]2)C1,,,Efficacy (HEK293 [2]): 24%
Cc1cccc(S(=O)(=O)N2CC(c3nc(-c4ccsc4)no3)C2)c1,,,Efficacy (HEK293 [2]): < 10%
CCOc1ccccc1S(=O)(=O)N1CC(c2nc(-c3cccc(F)c3)no2)C1,inactive,inactive,
Cc1nc2c(S(=O)(=O)N3CC(c4nc(-c5ccc(F)cc5)no4)C3)cccn2n1,,,Efficacy (HEK293 [2]): 16%

Compound,Efficacy (HEK293 [1]),inhibition (HEK293 [3]),other results
O=S(=O)(c1ccc(F)cc1)N1CC(c2nc(-c3ccsc3)no2)C1,inactive,inactive,
CCOc1ccccc1S(=O)(=O)N1CC(c2nc(-c3cccc(C)c3)no2)C1,< 10%,,
CCOc1ccccc1S(=O)(=O)N1CC(c2nc(-c3ccccc3Cl)no2)C1,81%,,
CCCCOc1ccccc1S(=O)(=O)N1CC(c2nc(-c3ccsc3)no2)C1,inactive,inactive,
O=S(=O)(c1cccc(C(F)(F)F)c1)N1CC(c2nc(-c3ccsc3)no2)C1,,,Efficacy (HEK293 [2]; filed as activator): 61%
O=S(=O)(c1cccc(Cl)c1)N1CC(c2nc(-c3ccsc3)no2)C1,inactive,inactive,
O=S(=O)(c1ccc(C(F)(F)F)cc1)N1CC(c2nc(-c3ccsc3)no2)C1,inactive,inactive,
CCOc1ccccc1S(=O)(=O)N1CC(c2nc(-c3ccccc3OC)no2)C1,,,Efficacy (HEK293 [2]): 18%
CCOc1ccccc1S(=O)(=O)N1CC(c2nc(-c3ccc(Cl)cc3)no2)C1,94%,,
CCOc1ccccc1S(=O)(=O)N1CC(c2cn(-c3ccc(F)cc3)nn2)C1,,,Efficacy (HEK293 [2]; filed as activator): 41%
CCOc1ccccc1S(=O)(=O)N1CC(c2nc(-c3ccncc3)no2)C1,inactive,inactive,
CCOc1ccccc1S(=O)(=O)N1CC(c2nc(-c3ccccn3)no2)C1,inactive,inactive,
CCOc1ncccc1S(=O)(=O)N1CC(c2nc(-c3ccc(F)cc3)no2)C1,46%,,
CCOc1ccccc1C(C)N1CC(c2nc(-c3ccsc3)no2)C1 (configuration not stated),,,Efficacy (HEK293 [2]): < 10%
CCOc1ccccc1S(=O)(=O)N1CC(c2nc(-c3ccccc3F)no2)C1,88%,,
CCOc1ccccc1S(=O)(=O)N1CC(c2noc(-c3ccc(F)cc3)n2)C1,45%,,
CCOc1ccccc1S(=O)(=O)N1CC(c2nc(-c3ncccn3)no2)C1,inactive,inactive,
CCOc1ccccc1S(=O)(=O)N1CC(F)(c2nc(-c3ccc(F)cc3)no2)C1,98%,,
CCOc1ccccc1S(=O)(=O)N1CC(C)(c2nc(-c3ccc(F)cc3)no2)C1,,,Efficacy (HEK293 [2]): 14%
CCOc1ccccc1S(=O)(=O)N1CC(c2ncc(-c3ccc(F)cc3)o2)C1,,,Efficacy (HEK293 [2]): 37%
